Assay results reported in ChEMBL document CHEMBL3414548, “Luotonin-A based quinazolinones cause apoptosis and senescence via HDAC inhibition and activation of tumor suppressor proteins in HeLa cells” (Eur J Med Chem, 2015).
Activity calls are given as the source filed them. No cut-off for these calls is given here.

What was measured:
[1] = system: HEK293; assay: Selectivity index, ratio of IC50 for HEK cells to IC50 for human K562 cells; format: functional
In short: (§1)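 Selectivity index is IC50 in normal HEK cells divided by IC50 in the cancer cell line.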

[2] = system: K562; assay: Cytotoxicity against human K562 cells after 72 hrs by MTT assay; format: functional, cell-based; details: K562, 72 h
In short: (§2)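 Cells were seeded at 1×10⁴ per well and preincubated 18 h at 37 °C, 5% CO₂. They were then exposed to 1–256 μM for 72 h with DMSO ≤0.25%. MTT was added for 2 h and formazan was solubilized in extraction buffer before reading OD at 570 nm. IC50 is mean ± SD of three independent experiments. HEK is the normal-cell line; cancer lines were grown in DMEM with 10% serum.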

[3] = system: MCF7; assay: Cytotoxicity against human MCF7 cells after 72 hrs by MTT assay; format: functional, cell-based; details: MCF7, 72 h; in short: as §2
[4] = system: HeLa; assay: Cytotoxicity against human HeLa cells after 72 hrs by MTT assay; format: functional, cell-based; in short: as §2
[5] = system: HeLa; assay: Selectivity index, ratio of IC50 for HEK cells to IC50 for human HeLa cells; format: functional; in short: as §1
[6] = Cytotoxicity against HEK cells after 72 hrs by MTT assay; format: cell-based; details: Homo sapiens, HEK293, 72 h; in short: as §2
[7] = system: HEK293; assay: Selectivity index, ratio of IC50 for HEK cells to IC50 for human MCF7 cells; format: functional; in short: as §1
[8] = system: HeLa; assay: Downregulation of HDAC-1 mRNA expression in human HeLa cells at 4 uM after 48 hrs by RT-PCR analysis; format: functional, cell-based
In short: (§3)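 HeLa cells were treated at 4 μM for 48 h before RNA isolation. cDNA was amplified by RT-PCR with gene-specific primers, using GAPDH as loading control. Products were run on 1% agarose gel with ethidium bromide, and band intensity was quantified by densitometry.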

[9] = system: HeLa; assay: Downregulation of HDAC-2 mRNA expression in human HeLa cells at 4 uM after 48 hrs by RT-PCR analysis; format: functional, cell-based; in short: as §3
[10] = system: HeLa; assay: Change in HDAC-7 mRNA expression in human HeLa cells at 4 uM after 48 hrs by RT-PCR analysis; format: functional, cell-based; in short: as §3
[11] = system: HeLa; assay: Induction of human p16 promoter activity transfected in human HeLa cells at 4 uM after 48 hrs by luciferase-based luminescence assay; format: cell-based
In short: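 A 1.4 kb human p16 promoter in pGL3-basic luciferase vector was co-transfected into HeLa with a β-gal plasmid. Cells were then treated at 4 μM for 48 h. Lysate luciferase luminescence was normalized to β-galactosidase as internal control.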

[12] = system: HeLa; assay: Upregulation of p53 mRNA expression in human HeLa cells at 4 uM after 48 hrs by RT-PCR analysis; format: functional, cell-based; in short: as §3
[13] = system: HeLa; assay: Upregulation of p21 mRNA expression in human HeLa cells at 4 uM after 48 hrs by RT-PCR analysis; format: functional, cell-based; in short: as §3
[14] = system: HeLa; assay: Downregulation of EZH2 mRNA expression in human HeLa cells at 4 uM after 48 hrs by RT-PCR analysis; format: functional, cell-based; in short: as §3
[15] = system: HeLa; assay: Induction of senescence in human HeLa cells at 4 uM after 72 hrs by X-gal staining-based beta-galactosidase assay; format: functional, cell-based
In short: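 HeLa cells in chamber slides were treated at 4 μM for 72 h. They were fixed in 3% paraformaldehyde and then in methanol at 4 °C. Staining used X-gal in sodium phosphate buffer with ferro/ferricyanide, 1 mM MgCl₂ and citric acid for 24 h. Senescent cells were scored by microscopy as enlarged, flattened and blue.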

[16] = system: HeLa; assay: Downregulation of HDAC-5 mRNA expression in human HeLa cells at 4 uM after 48 hrs by RT-PCR analysis; format: functional, cell-based; in short: as §3
[17] = system: HeLa; assay: Change in HDAC-6 mRNA expression in human HeLa cells at 4 uM after 48 hrs by RT-PCR analysis; format: functional, cell-based; in short: as §3
[18] = system: HeLa; assay: Cell cycle arrest in human HeLa cells assessed as accumulation at S phase at 8 uM after 48 hrs by propidium iodide staining-based flow cytometric analysis (reference value: 10%); format: functional
[19] = system: HeLa; assay: Cell cycle arrest in human HeLa cells assessed as accumulation at S phase at 4 uM after 48 hrs by propidium iodide staining-based flow cytometric analysis (reference value: 7%); format: functional
[20] = system: HeLa; assay: Cell cycle arrest in human HeLa cells assessed as accumulation at G0 phase at 8 uM after 48 hrs by propidium iodide staining-based flow cytometric analysis (reference value: 3%); format: functional
[21] = system: HeLa; assay: Cell cycle arrest in human HeLa cells assessed as accumulation at G0/G1 phase at 4 uM after 48 hrs by propidium iodide staining-based flow cytometric analysis (reference value: 62%); format: functional
[22] = system: HeLa; assay: Cell cycle arrest in human HeLa cells assessed as accumulation at G2/M phase at 4 uM after 48 hrs by propidium iodide staining-based flow cytometric analysis (reference value: 19%)
[23] = system: HeLa; assay: Cell cycle arrest in human HeLa cells assessed as accumulation at G1 phase at 8 uM after 48 hrs by propidium iodide staining-based flow cytometric analysis (reference value: 68%); format: functional
[24] = system: HeLa; assay: Cell cycle arrest in human HeLa cells assessed as accumulation at G2/M phase at 4 uM after 48 hrs by propidium iodide staining-based flow cytometric analysis (reference value: 31%); format: functional

Row | SMILES | Ratio IC50 [1] | IC50 [2] | IC50 [3] | IC50 [4] | Ratio IC50 [5] | IC50 [6] | Ratio IC50 [7] | further results
1 | Cc1nc2ccccc2c(=O)n1-c1ccccc1Cn1ccnn1 | 3.39 | 22.4 µM | 15.3 µM | 16.4 µM | 4.62 | 76 µM | 4.97 | –
2 | COc1cc2nc(C)n(-c3ccccc3Cn3cc(-c4ccc(-c5ccccc5)cc4)nn3)c(=O)c2cc1OC | 3.16 | 22.4 µM | 10.5 µM | 14.2 µM | 5.01 | 71 µM | 6.78 | –
3 | COc1cccc2c1C(=O)c1c(O)c3c(c(O)c1C2=O)C[C@@](O)(C(=O)CO)C[C@@H]3O[C@H]1C[C@H](N)[C@H](O)[C@H](C)O1 | – | – | – | – | – | – | – | Activity [8]: Active; Activity [9]: Active; Activity [10]: inactive; Activity [11]: Active; Activity [12]: Active; Activity [13]: Active; Activity [14]: Active; Activity [15]: Active; Activity [16]: Active; Activity [17]: inactive
4 | CCCc1cn(Cc2ccccc2-n2c(C)nc3cc(OC)c(OC)cc3c2=O)nn1 | 3.3 | 22.4 µM | 14.4 µM | 13.2 µM | 5.58 | 74 µM | 5.13 | –
5 | COc1cc2nc(C)n(-c3ccccc3Cn3nnc4ncccc43)c(=O)c2cc1OC | 4.01 | 19.7 µM | 18.6 µM | 11.9 µM | 6.64 | 79 µM | 4.25 | –
6 | Cc1nc2ccccc2c(=O)n1-c1ccccc1Cn1cc(S)nn1 | 7.2 | 26.2 µM | 15 µM | 11 µM | 17.22 | 189 µM | 12.61 | Activity [18]: 6%; Activity [19]: 7%; Activity [20]: 4%; Activity [21]: 71%; Activity [22]: 21%; Activity [23]: 69%; Activity [24]: 22%
